High-throughput results as filed in PubChem BioAssay.
APJ antag – antagonists of human apelin receptor APJ, primary screen, CHO-K1 cells, beta-arrestin complementation, luminescence | AID 2521, 2010 | 330,000 compounds, 0.32% hits | inhibition, % at 20 µM | P35414;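 active = inhibition above about 40% at 20 µM, limit read from the data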;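 also: cells challenged with 10 nM apelin-13 agonist together with compound; plate controls were apelin-13 plus DMSO wells for no effect and DMSO wells lacking apelin-13 for full effect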
CCR6 antagonist – CCR6 receptor antagonists, primary screen, cell-based, CHO-K1, luminescence, beta-arrestin, uHTS. C-C chemokine receptor type 6 (Homo sapiens), P51684. CHO-K1 CCR6 PathHunter beta-arrestin, CCL20-stimulated. 340,000 compounds, 0.49% hits. AID 493098, 2011. inhibition, % at 20 µM;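 active = compounds whose inhibition of the agonist-driven luminescence signal at 20 µM reaches about 50%, limit read from the data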;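 also: cells stimulated with CCL20 at 14 nM final; plate controls were DMSO with CCL20 for no effect and DMSO without agonist for full effect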
m5-HT2A agonist – mouse Htr2a agonists via beta-arrestin recruitment, primary screen, cell-based, luminescence | 5-hydroxytryptamine receptor 2A (Mus musculus), P35363 | CHO-K1 mHTR2A beta-arrestin complementation; percent of 30 µM serotonin response | activation, % at 7.6 µM | 360,000 compounds, 0.66% hits;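 active = activation above a run cutoff, the mean activation of all tested compounds plus 3 SD, cut at about 14% in these data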;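 also: 0% = plate median of compound wells and 100% = 30 µM serotonin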
APJ agonist – agonists of human apelin receptor APJ, primary screen, CHO-K1 cells, PathHunter beta-arrestin, luminescence; 0% DMSO wells, 100% apelin; P35414; activation, % at 20 µM; 330,000 compounds, 0.11% hits;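 active = activation more than six SD over the plate average, tested at 20 µM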;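 also: 0% = DMSO alone and 100% = apelin-13 at 10 nM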
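Assay system: engineered CHO-K1 APJ arrestin reporter cells; Amount: 1000 CHO-K1 reporter cells seeded per well; Dosing: one dose, 20 µM compound, 1% DMSO; Times: compound stimulation 90 min at 25 °C, detection 60 min; Measured by: luminescent beta-gal fragment complementation, chemiluminescent substrate; Read-out: APJ–arrestin association signal; Controls: DMSO vs Apelin-13 10 nM.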
NTR1 agonist – agonists of human NTR1, primary screen, imaging, U2OS cells, beta-arrestin-GFP, high content; 330,000 compounds, 0.17% hits; Neurotensin receptor type 1 (Homo sapiens), P30989; NTR1-U2OS beta-arrestin-GFP spot imaging, agonist mode; activation, % at 20 µM;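 active = activation at or above 40% of the spot to cytoplasm intensity ratio, with at least 20 cells analyzed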;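 also: 0% = DMSO without peptide and 100% = 100 nM NTR1 peptide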
CXCR6 inh – CXCR6 receptor inhibitors, primary screen, cell-based, beta-arrestin, luminescence, CHO-K1 PathHunter, 1536-well; inhibition, % at 20 µM; 360,000 compounds, 0.36% hits; in the data active = inhibition above about 34%, passing the limit was not always enough;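 also: antagonist mode with CXCL16 agonist at 10 nM final; 0% = 10 nM CXCL16 with DMSO and 100% = unstimulated wells without agonist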
Target sequence (O00574 whole entry, looked up): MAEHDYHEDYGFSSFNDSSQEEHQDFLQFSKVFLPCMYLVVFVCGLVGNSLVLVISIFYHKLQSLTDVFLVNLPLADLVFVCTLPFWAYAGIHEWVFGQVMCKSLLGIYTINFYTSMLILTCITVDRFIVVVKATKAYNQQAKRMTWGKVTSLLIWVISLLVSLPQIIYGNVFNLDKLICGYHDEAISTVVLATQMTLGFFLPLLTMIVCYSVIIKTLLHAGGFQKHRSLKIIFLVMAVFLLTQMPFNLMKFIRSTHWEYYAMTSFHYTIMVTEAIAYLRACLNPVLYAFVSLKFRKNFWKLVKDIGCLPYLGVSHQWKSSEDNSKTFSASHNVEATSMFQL
* = called active by the depositor. This is a sample that favours compounds with a hit; in the whole collection about 1.5% have one here.

For CS(=O)(=O)c1ccc(S(=O)CC(=O)Oc2ccc(Cl)cc2)c([N+](=O)[O-])c1 (centres undefined) the results were APJ antag -8.6, CCR6 antagonist 61.5*, APJ agonist -3.8 and NTR1 agonist 7.6.
`COCCN(Cc1ccccc1)C(=O)c1cccc(S(=O)(=O)N2CCN(c3ccccc3)CC2)c1` gave APJ antag 7.6, CCR6 antagonist 24.6, m5-HT2A agonist 5.7, APJ agonist 3.9, NTR1 agonist 1.3 and CXCR6 inh 2.7.
For O=C(NCc1ccncc1)c1ccc(NS(=O)(=O)c2ccccc2)cc1 the results were APJ antag 13.9, CCR6 antagonist 10.5, m5-HT2A agonist 1.1, APJ agonist 2.6, NTR1 agonist -0.1 and CXCR6 inh -23.8.
`C=CCNc1nc(N2CCCCC2)c(C#N)c2c1CN(Cc1ccccc1)CC2` gave APJ antag 1.8, CCR6 antagonist -2.4, m5-HT2A agonist 39.0*, APJ agonist 2.8, NTR1 agonist 11.8 and CXCR6 inh -1.5.
Screening COC(=O)c1ccccc1NC1=C/C(=N\S(=O)(=O)c2ccc(C(=O)O)cc2)c2ccccc2C1=O returned APJ antag -38.4, CCR6 antagonist 55.0*, m5-HT2A agonist 3.9, APJ agonist -2.5, NTR1 agonist 0.3 and CXCR6 inh 27.3.
`COc1ccc(-c2noc(CCC(=O)Nc3cccc(C)c3)n2)cc1` gave APJ antag -8.1, CCR6 antagonist 4.1, m5-HT2A agonist -1.4, APJ agonist 3.6, NTR1 agonist 1.7 and CXCR6 inh -3.9.
`CCOC(=O)c1c(N)sc(-c2ccccc2)c1C` gave APJ antag 1.6, CCR6 antagonist 59.4*, m5-HT2A agonist -3.0, APJ agonist -4.6, NTR1 agonist 3.1 and CXCR6 inh 11.7.
For O=C(NNc1c2ccccc2nc2ccccc12)c1cccc(O)c1 the results were APJ antag 27.3, CCR6 antagonist 60.1*, m5-HT2A agonist -3.2, APJ agonist -0.9, NTR1 agonist 8.9 and CXCR6 inh 23.5.
For COc1cccc(-c2cccc(NC(=O)C3CCN(C4CCOCC4)CC3)c2)c1 the results were APJ antag 6.2, CCR6 antagonist 0.8, m5-HT2A agonist -4.9, APJ agonist -0.7, NTR1 agonist 3.9 and CXCR6 inh 5.5.
CCOc1ccccc1C(=O)NC1CCNCC1 was read as APJ antag 9.1, CCR6 antagonist 6.6, m5-HT2A agonist 4.7, APJ agonist -0.3, NTR1 agonist 1.2 and CXCR6 inh 4.5.
O=C(C1CCCN(S(=O)(=O)c2ccc(Br)cc2)C1)N1CCOCC1 (centres undefined) was read as APJ antag -1.3, CCR6 antagonist 10.4, m5-HT2A agonist -4.3, APJ agonist -0.8, NTR1 agonist -0.5 and CXCR6 inh -15.9.
For C(=N\n1c2ccccc2c2ccccc21)/c1ccccc1 the results were APJ antag -3.1, CCR6 antagonist 25.3, m5-HT2A agonist 2.9, APJ agonist -3.7, NTR1 agonist 4.9 and CXCR6 inh 3.7.
`O=C1C(Cl)=C(NC(=O)c2ccccc2)C(=O)C(Cl)=C1NC(=O)c1ccccc1` gave APJ antag -37.0, m5-HT2A agonist 3.1, APJ agonist 1.4, NTR1 agonist 18.0 and CXCR6 inh 88.4*.
`COc1ccc(-n2ccnc2SCC(=O)NCc2ccco2)c(OC)c1` gave APJ antag -1.8, CCR6 antagonist -1.8, m5-HT2A agonist -2.0, APJ agonist 1.5, NTR1 agonist 0.8 and CXCR6 inh -0.5.
Screening COC(=O)C1=C(C(=O)OC)SC(=C2C(=S)C(C)(C)N(C(=O)C3CC3)c3ccccc32)S1 returned APJ antag 38.5, CCR6 antagonist 52.4*, m5-HT2A agonist 2.8, APJ agonist -11.8, NTR1 agonist 11.8 and CXCR6 inh 34.4.
For CC(=O)Oc1ccc(C(=O)Nc2cc(C)on2)cc1 the results were APJ antag 5.1, CCR6 antagonist -6.3, m5-HT2A agonist 0.3, APJ agonist -2.8, NTR1 agonist -1.0 and CXCR6 inh -0.6.
